A short description of data set [1]: Cytotoxicity against mouse RAW264.7 cells assessed as growth inhibition at 10 uM after 72 hrs by MTT assay relative to control. It is filed as cell-based. Conditions: read-out: GI.
The subject of data set [2] is RAW264.7. The experiment in a line: Anti-inflammatory activity in mouse RAW264.7 cells assessed as inhibition of LPS-induced IL-6 production at 10 uM pretreated for 1 hr followed by LPS stimulation measured after 24 hrs by ELISA relative to control. It is filed as functional. The procedure, abridged: (§1)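 LPS-stimulated RAW 264.7 macrophages, with IL-6 and TNF-α production read separately. Test concentrations were 0.4, 2, 10 and 50 μM, and dexamethasone was the reference drug. Results are given as percent inhibition of cytokine production.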

In data set [3] the test system is RAW264.7. The data set is described as follows: Anti-inflammatory activity in mouse RAW264.7 cells assessed as inhibition of LPS-induced TNF-alpha production at 2 uM pretreated for 1 hr followed by LPS stimulation measured after 24 hrs by ELISA relative to control. It is filed as functional. The procedure, abridged:
as §1
A general note: In an ELISA, binding on a coated surface is turned into a signal by an enzyme label.

Data set [4] relates to RAW264.7. The experiment in a line: Anti-inflammatory activity in mouse RAW264.7 cells assessed as inhibition of LPS-induced IL-6 production at 2 uM pretreated for 1 hr followed by LPS stimulation measured after 24 hrs by ELISA relative to control. It is filed as functional. The procedure, abridged: as §1
Data set [5] concerns NCI-N87. The data set is described as follows: Cytotoxicity against human NCI-N87 cells after 72 hrs by MTT assay. Type of data set: functional, cell-based. Conditions: NCI-N87, 72 h. The procedure, abridged:
(§2)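 MTT growth-inhibition assay in human HepG2 hepatocellular, NCI-N87 gastric and MCF-7 breast carcinoma lines, with a doxorubicin positive control. IC50 values are means ± SD from three individual experiments; >10.0 μM was taken as noncytotoxic.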
(In general: Tetrazolium assays rely on reduction of a dye to a coloured formazan, in cell work by metabolically active cells.)

The subject of data set [6] is MCF7. The data set is described as follows: Cytotoxicity against human MCF7 cells after 72 hrs by MTT assay. It is filed as functional, cell-based. The following applies: MCF7, 72 h. The procedure, abridged: as §2
For data set [7], the system named is RAW264.7. The data set is described as follows: Anti-inflammatory activity in mouse RAW264.7 cells assessed as inhibition of LPS-induced TNF-alpha production at 0.4 uM pretreated for 1 hr followed by LPS stimulation measured after 24 hrs by ELISA relative to control. It is filed as functional. The procedure, abridged: as §1
Data set [8] has as its system RAW264.7. The experiment in a line: Anti-inflammatory activity in mouse RAW264.7 cells assessed as inhibition of LPS-induced TNF-alpha production at 10 uM pretreated for 1 hr followed by LPS stimulation measured after 24 hrs by ELISA relative to control. It is filed as functional. The procedure, abridged: as §1
The subject of data set [9] is RAW264.7. The experiment in a line: Anti-inflammatory activity in mouse RAW264.7 cells assessed as inhibition of LPS-induced IL-6 production at 0.4 uM pretreated for 1 hr followed by LPS stimulation measured after 24 hrs by ELISA relative to control. Type of data set: functional. The procedure, abridged: as §1
The test system of data set [10] is RAW264.7. The experiment in a line: Anti-inflammatory activity in mouse RAW264.7 cells assessed as inhibition of LPS-induced IL-6 production at 50 uM pretreated for 1 hr followed by LPS stimulation measured after 24 hrs by ELISA relative to control. Type of data set: functional. The procedure, abridged: as §1
Data set [11] relates to RAW264.7. The experiment in a line: Anti-inflammatory activity in mouse RAW264.7 cells assessed as inhibition of LPS-induced TNF-alpha production at 50 uM pretreated for 1 hr followed by LPS stimulation measured after 24 hrs by ELISA relative to control. It is filed as functional. The procedure, abridged:
as §1

Data set [12] deals with HepG2. The data set is described as follows: Cytotoxicity against human HepG2 cells after 72 hrs by MTT assay. Type of data set: functional, cell-based. Conditions: HepG2, 72 h. The procedure, abridged:
as §2

Our source for the inhibition and IC50 values is ChEMBL document CHEMBL4002555, “Bioactive Pentacyclic Triterpenoids from the Leaves of Cleistocalyx operculatus” (J Nat Prod, 2016).

What is called IC50 is the midpoint of a concentration-inhibition curve. Lower therefore signals inhibition by little substance.

Turning to `C=C1CC[C@]2(C(=O)O)CC[C@]3(C)C(=C[C@@H](O)[C@@H]4[C@@]5(C)C[C@@H](O)[C@H](O)[C@@](C)(CO)[C@@H]5CC[C@]43C)[C@@H]2[C@H]1C`, in [1], the inhibition at 72 h, 10 µM is less than 5%. Further, the inhibition at 10 µM in [2] and in data set [8] was less than 50% throughout. For the same compound, the inhibition at 2 µM in [3] and in [4] was less than 50% throughout. Besides, the IC50 in [5], in [6] and in data set [12] was more than 10 µM in each case. The inhibition at 0.4 µM in data set [7] and in data set [9] was less than 50% in each case. Besides, the inhibition at 50 µM in data set [10] and in data set [11] was less than 50% throughout.
On to `CC1(C)CC[C@]2(C(=O)O)CC[C@]3(C)C(=CC[C@@H]4[C@@]5(C)C[C@@H](O)[C@H](O)[C@@](C)(CO)[C@@H]5CC[C@]43C)[C@@H]2C1` [ARJUNOLIC ACID], for which the inhibition at 72 h, 10 µM in data set [1] is less than 5%. The inhibition at 10 µM in [2] and in data set [8] was less than 50% throughout. The inhibition at 2 µM in [3] and in data set [4] was less than 50% throughout. Further, the IC50 in data set [5], in data set [6] and in data set [12] was more than 10 µM in each case. Moreover, the inhibition at 0.4 µM in data set [7] and in data set [9] was less than 50% throughout. Further, the inhibition at 50 µM in data set [10] and in [11] was less than 50% throughout.
Take `C[C@H]1[C@H](C)CC[C@]2(C(=O)O)CC[C@]3(C)C(=C[C@@H](O)[C@@H]4[C@@]5(C)C[C@@H](O)[C@H](O)[C@@](C)(CO)[C@@H]5CC[C@]43C)[C@H]12`: the inhibition at 72 h, 10 µM in data set [1] was less than 5%. Further, the inhibition at 10 µM in [2] and in data set [8] was less than 50% in each case. Moreover, the inhibition at 2 µM in data set [3] and in data set [4] was less than 50% in each case. Also, the IC50 in data set [5], in data set [6] and in data set [12] was more than 10 µM throughout. The inhibition at 0.4 µM in [7] and in data set [9] was less than 50% each time. Besides, the inhibition at 50 µM in data set [10] and in [11] was less than 50% throughout.
On to `COC(=O)[C@@]12CC[C@]3(C(=O)O)[C@H](CC[C@@H]4[C@@]5(C)CC[C@H](O)C(C)(C)[C@@H]5CC[C@]43C)[C@@H]1[C@@H](C)C(C)=C[C@H]2O`, for which the inhibition at 72 h, 10 µM in [1] is less than 5%. The inhibition at 10 µM in data set [2] and in [8] was less than 50% each time. Further, the inhibition at 2 µM in data set [3] and in data set [4] was less than 50% throughout. The IC50 in data set [5], in data set [6] and in data set [12] was more than 10 µM in each case. Besides, the inhibition at 0.4 µM in data set [7] and in data set [9] was less than 50% throughout. Also, the inhibition at 50 µM in [10] and in [11] was less than 50% each time.
`C[C@@H]1C[C@H]2[C@@H]3CCC4=CC(=O)C=C[C@]4(C)[C@@]3(F)[C@@H](O)C[C@]2(C)[C@@]1(O)C(=O)CO` [DEXAMETHASONE]: the inhibition at 10 µM in [2] came out at 80.4%; in data set [8] it was 79.2%. In addition, the inhibition at 2 µM in data set [3] worked out at 71.8%; in data set [4], 75.9%. The figures for the inhibition at 50 µM in data set [10] and in [11] were 84.9% and 86.1%, respectively.
For the compound `C[C@H]1[C@H](C)CC[C@]2(C(=O)O)CC[C@]3(C)C(=CC[C@@H]4[C@@]5(C)CC[C@H](O)C(C)(C)[C@@H]5CC[C@]43C)[C@H]12` [URSOLIC ACID], the IC50 in data set [5] is 4.2 µM; in [6], 6.6 µM; in data set [12] it was more than 10 µM.
Regarding `C=C1CC[C@]2(C(=O)O)CC[C@]3(C)C(=CC[C@@H]4[C@@]5(C)C[C@@H](O)[C@H](O)[C@@](C)(CO)[C@@H]5CC[C@]43C)[C@@H]2[C@H]1C` [ACTINIDIC ACID], the inhibition at 72 h, 10 µM in data set [1] is less than 5%. The inhibition at 10 µM in [2] and in data set [8] was less than 50% each time. Also, the inhibition at 2 µM in [3] and in data set [4] was less than 50% each time. Moreover, the IC50 in data set [5], in data set [6] and in data set [12] was more than 10 µM each time. Further, the inhibition at 0.4 µM in [7] and in data set [9] was less than 50% in each case. For the same compound, the inhibition at 50 µM in data set [10] and in data set [11] was less than 50% throughout.
Take `CC1=CC[C@]2(C(=O)O)CC[C@]3(C=O)[C@H](CC[C@@H]4[C@@]5(C)CC[C@H](O)C(C)(C)[C@@H]5CC[C@]43C)[C@H]2[C@@H]1C`: in data set [1], the inhibition at 72 h, 10 µM is less than 5%. Besides, the inhibition at 10 µM is 53.8% in data set [2] and 35.9% in [8]. The figures for the inhibition at 2 µM in data set [3] and in data set [4] were 14.1% and 19.2%, respectively. The IC50 in [5], in data set [6] and in data set [12] was more than 10 µM each time. Also, the figures for the inhibition at 0.4 µM in [7] and in data set [9] were 14.8% and 23.6%, respectively.
Regarding `C=C1[C@@H](O)[C@H](O)C[C@]2(C)[C@H]3CC=C4[C@@H]5[C@@H](C)[C@H](C)CC[C@]5(C(=O)O)CC[C@@]4(C)[C@]3(C)CC[C@@H]12` [ILEKUDINOL B], the half-inhibitory concentration (IC50) in data set [5] is 9.1 µM; in data set [6], more than 10 µM; in data set [12], more than 10 µM.
In the case of `C[C@H]1[C@H](C)CC[C@]2(C(=O)O)CC[C@]3(C)C(=CC[C@@H]4[C@@]5(C)C[C@@H](O)[C@H](O)[C@@](C)(CO)[C@@H]5CC[C@]43C)[C@H]12` [ASIATIC ACID], in data set [1], the inhibition at 72 h, 10 µM is less than 5%. Moreover, the inhibition at 10 µM in [2] and in data set [8] was less than 50% each time. Also, the inhibition at 2 µM in [3] and in [4] was less than 50% in each case. The IC50 in data set [5], in data set [6] and in data set [12] was more than 10 µM throughout. Also, the inhibition at 0.4 µM in [7] and in data set [9] was less than 50% throughout. Besides, the inhibition at 50 µM in data set [10] and in data set [11] was less than 50% each time.
`C=C1CC[C@]2(C(=O)O)CC[C@]3(C)C(=CC[C@@H]4[C@@]5(C)C[C@@H](O)[C@H](O)C(C)(C)[C@@H]5CC[C@]43C)[C@@H]2[C@H]1C`: the inhibition at 72 h, 10 µM in data set [1] was less than 5%. In addition, the inhibition at 10 µM in data set [2] and in data set [8] was less than 50% each time. Also, the inhibition at 2 µM in data set [3] and in data set [4] was less than 50% in each case. Also, the IC50 in [5], in data set [6] and in [12] was more than 10 µM in each case. Further, the inhibition at 0.4 µM in [7] and in data set [9] was less than 50% in each case. The inhibition at 50 µM in [10] and in [11] was less than 50% each time.
Turning to `CC1(C)CC[C@]2(C(=O)O)CC[C@]3(C)C(=CC[C@@H]4[C@@]5(C)CC[C@H](O)C(C)(C)[C@@H]5CC[C@]43C)[C@@H]2C1` [OLEANOLIC_ACID], the IC50 in data set [5], in [6] and in data set [12] was more than 10 µM throughout.
For the compound `CC1=CC[C@]2(C(=O)O)CC[C@]3(C)[C@H](CC[C@@H]4[C@@]5(C)CC[C@H](O)C(C)(C)[C@@H]5CC[C@]43C)[C@H]2[C@@H]1C`, the IC50 is 2.4 µM in [5], 4.3 µM in data set [6] and 1.9 µM in data set [12].
In data set [5], `COc1cccc2c1C(=O)c1c(O)c3c(c(O)c1C2=O)C[C@@](O)(C(=O)CO)C[C@@H]3O[C@H]1C[C@H](N)[C@H](O)[C@H](C)O1` [DOXORUBICIN] registered an IC50 of 1.6 µM.
Regarding `COC(=O)[C@]12CCC(C)(C)CC1=C1CC[C@@H]3[C@@]4(C)CC[C@H](O)C(C)(C)[C@@H]4CC[C@@]3(C)[C@]1(C(=O)O)CC2`, the IC50 in [5] is 5.1 µM; in [6], more than 10 µM; in data set [12], 5 µM.
In the case of `C[C@H]1[C@H](C)CC[C@]2(C(=O)O)CC[C@]3(C)C(=CC[C@@H]4[C@@]5(C)C[C@@H](O)[C@H](O)C(C)(C)[C@@H]5CC[C@]43C)[C@H]12` [COROSOLIC ACID], the inhibition at 72 h, 10 µM in data set [1] is less than 5%. In addition, the inhibition at 10 µM in [2] and in data set [8] was less than 50% each time. The inhibition at 2 µM in [3] and in [4] was less than 50% in each case. Also, the IC50 was 4.4 µM in data set [5], more than 10 µM in [6] and more than 10 µM in [12]. Besides, the inhibition at 0.4 µM in [7] and in [9] was less than 50% each time. Moreover, the inhibition at 50 µM in data set [10] and in [11] was less than 50% each time.
